Results reported in ChEMBL document CHEMBL1158565, “Antagonism of 4-substituted 1,4-dihydropyridine-3,5-dicarboxylates toward voltage-dependent L-type Ca2+ channels Ca V 1.3 and Ca V 1.2” (Bioorg Med Chem, 2010).

Tests used:
[1] = biological target: Voltage-dependent L-type calcium channel subunit alpha-1D (Rattus norvegicus, UniProt P27732); assay: Antagonist activity at rat Cav1.3 expressed in HEK293 cells assessed as inhibition of voltage pulse-induced calcium current by FLIPR calcium 4 assay; type: functional, cell-based
Sequence of Voltage-dependent L-type calcium channel subunit alpha-1D (P27732 whole entry): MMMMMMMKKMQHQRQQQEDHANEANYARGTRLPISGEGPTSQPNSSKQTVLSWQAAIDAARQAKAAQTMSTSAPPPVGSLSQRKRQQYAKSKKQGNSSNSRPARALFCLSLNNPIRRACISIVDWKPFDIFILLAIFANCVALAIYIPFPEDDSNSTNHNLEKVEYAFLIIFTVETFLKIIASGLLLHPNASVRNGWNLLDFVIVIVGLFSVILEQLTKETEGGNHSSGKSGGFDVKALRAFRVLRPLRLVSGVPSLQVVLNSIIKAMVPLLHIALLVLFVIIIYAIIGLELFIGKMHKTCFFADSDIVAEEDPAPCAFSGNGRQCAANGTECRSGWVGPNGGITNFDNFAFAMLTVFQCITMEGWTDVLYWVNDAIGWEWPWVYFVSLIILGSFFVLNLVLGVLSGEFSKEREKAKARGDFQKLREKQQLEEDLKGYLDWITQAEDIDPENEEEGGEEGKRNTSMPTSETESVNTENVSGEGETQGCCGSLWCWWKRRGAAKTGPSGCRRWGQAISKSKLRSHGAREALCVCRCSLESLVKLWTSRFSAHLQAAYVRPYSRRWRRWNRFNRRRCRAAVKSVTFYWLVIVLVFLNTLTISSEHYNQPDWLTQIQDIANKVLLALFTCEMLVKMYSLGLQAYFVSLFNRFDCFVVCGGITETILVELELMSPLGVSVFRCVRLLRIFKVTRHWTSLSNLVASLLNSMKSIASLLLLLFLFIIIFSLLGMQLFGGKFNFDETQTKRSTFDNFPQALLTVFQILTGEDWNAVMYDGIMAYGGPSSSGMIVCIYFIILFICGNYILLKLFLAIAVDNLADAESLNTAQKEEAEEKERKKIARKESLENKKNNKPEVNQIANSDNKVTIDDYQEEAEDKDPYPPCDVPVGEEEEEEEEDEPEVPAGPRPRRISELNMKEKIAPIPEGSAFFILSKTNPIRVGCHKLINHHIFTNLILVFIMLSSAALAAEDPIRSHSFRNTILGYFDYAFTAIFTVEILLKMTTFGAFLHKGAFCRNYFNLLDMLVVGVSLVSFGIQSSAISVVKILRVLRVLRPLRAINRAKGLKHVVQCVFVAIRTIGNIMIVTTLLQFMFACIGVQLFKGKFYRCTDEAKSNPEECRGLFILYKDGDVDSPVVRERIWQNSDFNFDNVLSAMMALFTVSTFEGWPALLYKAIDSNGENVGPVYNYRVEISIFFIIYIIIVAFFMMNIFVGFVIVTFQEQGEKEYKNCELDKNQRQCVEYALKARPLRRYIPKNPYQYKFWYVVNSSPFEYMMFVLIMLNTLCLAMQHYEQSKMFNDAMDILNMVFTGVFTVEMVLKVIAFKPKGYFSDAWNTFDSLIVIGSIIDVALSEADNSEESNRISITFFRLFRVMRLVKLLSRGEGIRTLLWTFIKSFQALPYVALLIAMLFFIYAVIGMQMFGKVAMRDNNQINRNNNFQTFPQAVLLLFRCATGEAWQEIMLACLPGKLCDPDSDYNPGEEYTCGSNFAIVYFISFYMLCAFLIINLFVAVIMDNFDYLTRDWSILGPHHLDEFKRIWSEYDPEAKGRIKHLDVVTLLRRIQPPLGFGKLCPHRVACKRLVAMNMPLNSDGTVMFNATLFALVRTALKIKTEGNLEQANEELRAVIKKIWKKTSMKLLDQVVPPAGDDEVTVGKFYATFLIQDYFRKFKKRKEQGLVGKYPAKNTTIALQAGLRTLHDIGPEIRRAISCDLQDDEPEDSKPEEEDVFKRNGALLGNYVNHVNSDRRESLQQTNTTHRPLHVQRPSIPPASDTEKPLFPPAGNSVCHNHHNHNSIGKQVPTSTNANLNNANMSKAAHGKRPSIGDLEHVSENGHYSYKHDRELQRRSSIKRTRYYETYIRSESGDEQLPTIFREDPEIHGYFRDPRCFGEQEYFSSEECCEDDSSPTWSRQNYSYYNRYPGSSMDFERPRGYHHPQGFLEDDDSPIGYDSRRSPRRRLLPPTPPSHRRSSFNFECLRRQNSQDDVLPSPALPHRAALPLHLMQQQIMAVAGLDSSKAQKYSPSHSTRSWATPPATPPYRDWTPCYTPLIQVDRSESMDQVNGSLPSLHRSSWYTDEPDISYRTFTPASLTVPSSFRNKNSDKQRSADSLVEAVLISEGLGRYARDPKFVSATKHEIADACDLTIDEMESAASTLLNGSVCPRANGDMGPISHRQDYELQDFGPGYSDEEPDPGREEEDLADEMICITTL
Procedure, shortened: (§1)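 HEK293 lines stably expressing Cavβ3 and Cavα2δ-1 plus Cav1.2 α1C (rabbit) or Cav1.3 α1D (rat) were selected with zeocin/hygromycin. Calcium signals were read by FLIPR with Calcium 4 dye. IC50 came from 11-point dose-response curves. Signal percentage error (SD/mean) was 6.4% for Cav1.2 and 4.1% for Cav1.3 cells.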

[2] = biological target: Voltage-dependent L-type calcium channel subunit alpha-1C (Oryctolagus cuniculus, UniProt P15381); assay: Antagonist activity at rabbit Cav1.2 expressed in HEK293 cells assessed as inhibition of voltage pulse-induced calcium current by FLIPR calcium 4 assay; type: functional, cell-based; procedure, shortened: as §1
Sequence of Voltage-dependent L-type calcium channel subunit alpha-1C (P15381 whole entry): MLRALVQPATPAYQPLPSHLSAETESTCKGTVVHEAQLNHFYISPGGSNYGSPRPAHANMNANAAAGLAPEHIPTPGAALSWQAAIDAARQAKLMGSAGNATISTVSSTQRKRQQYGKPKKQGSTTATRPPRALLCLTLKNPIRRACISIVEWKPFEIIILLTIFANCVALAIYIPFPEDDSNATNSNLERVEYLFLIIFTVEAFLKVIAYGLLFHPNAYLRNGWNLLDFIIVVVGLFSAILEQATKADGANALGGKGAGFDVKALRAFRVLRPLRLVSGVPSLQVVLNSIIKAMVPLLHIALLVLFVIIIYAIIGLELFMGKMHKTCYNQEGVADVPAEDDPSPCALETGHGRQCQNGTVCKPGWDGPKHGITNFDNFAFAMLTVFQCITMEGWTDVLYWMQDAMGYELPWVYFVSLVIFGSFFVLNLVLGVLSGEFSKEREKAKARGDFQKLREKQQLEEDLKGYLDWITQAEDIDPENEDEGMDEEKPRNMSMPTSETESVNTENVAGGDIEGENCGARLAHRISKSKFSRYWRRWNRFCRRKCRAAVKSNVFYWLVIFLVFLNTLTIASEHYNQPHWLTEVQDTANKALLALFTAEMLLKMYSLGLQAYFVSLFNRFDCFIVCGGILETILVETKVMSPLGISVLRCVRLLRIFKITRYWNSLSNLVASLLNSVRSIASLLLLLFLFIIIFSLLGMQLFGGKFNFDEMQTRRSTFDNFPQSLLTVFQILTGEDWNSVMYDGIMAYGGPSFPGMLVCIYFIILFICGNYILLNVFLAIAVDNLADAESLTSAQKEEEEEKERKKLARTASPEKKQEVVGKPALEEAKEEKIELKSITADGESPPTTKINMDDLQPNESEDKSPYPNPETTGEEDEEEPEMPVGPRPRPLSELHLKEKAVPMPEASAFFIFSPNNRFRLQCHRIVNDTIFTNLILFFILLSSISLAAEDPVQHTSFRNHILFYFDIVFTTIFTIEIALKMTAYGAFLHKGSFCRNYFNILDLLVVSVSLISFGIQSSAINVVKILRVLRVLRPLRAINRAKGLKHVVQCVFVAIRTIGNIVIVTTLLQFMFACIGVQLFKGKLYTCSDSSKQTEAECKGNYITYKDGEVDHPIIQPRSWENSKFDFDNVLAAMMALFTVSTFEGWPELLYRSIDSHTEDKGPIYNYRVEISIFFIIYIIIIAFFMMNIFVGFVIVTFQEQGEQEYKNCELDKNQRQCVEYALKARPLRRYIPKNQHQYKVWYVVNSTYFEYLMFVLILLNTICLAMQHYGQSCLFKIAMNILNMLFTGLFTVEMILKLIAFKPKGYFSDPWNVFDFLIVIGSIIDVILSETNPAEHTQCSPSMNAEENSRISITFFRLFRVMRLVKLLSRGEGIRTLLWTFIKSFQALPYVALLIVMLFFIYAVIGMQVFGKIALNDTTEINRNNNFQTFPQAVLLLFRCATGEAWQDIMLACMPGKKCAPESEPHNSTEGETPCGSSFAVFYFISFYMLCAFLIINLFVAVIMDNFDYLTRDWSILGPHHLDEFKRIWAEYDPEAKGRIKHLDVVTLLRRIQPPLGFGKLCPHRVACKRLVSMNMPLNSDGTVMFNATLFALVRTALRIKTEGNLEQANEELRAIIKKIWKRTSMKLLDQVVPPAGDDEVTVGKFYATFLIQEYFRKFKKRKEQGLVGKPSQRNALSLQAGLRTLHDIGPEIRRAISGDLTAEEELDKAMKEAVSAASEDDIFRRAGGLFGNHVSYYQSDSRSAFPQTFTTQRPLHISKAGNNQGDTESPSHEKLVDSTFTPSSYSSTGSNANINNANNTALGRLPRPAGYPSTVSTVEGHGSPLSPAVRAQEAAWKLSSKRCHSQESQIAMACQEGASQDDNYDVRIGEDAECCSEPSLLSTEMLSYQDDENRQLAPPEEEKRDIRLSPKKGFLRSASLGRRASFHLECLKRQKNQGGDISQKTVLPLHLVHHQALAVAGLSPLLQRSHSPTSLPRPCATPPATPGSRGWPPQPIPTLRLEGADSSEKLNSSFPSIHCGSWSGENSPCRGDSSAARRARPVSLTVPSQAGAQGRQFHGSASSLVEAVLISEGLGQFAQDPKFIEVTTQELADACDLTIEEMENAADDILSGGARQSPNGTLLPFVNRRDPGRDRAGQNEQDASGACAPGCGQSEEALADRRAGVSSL

Row | IC50 [1] [nM] | SMILES | IC50 [2] [nM]
1 | 13900 | CCOC(=O)C1=C(C)NC(C)=C(C(=O)OC=O)C1c1cccc([N+](=O)[O-])c1 (configuration not stated) | 33300
2 | 21 | COC(=O)C1=C(C)NC(C)=C(C(=O)OCC2CC2)C1c1cccc([N+](=O)[O-])c1 (configuration not stated) | 28
3 | 137 | CCOC(=O)C1=C(C)NC(C)=C(C(=O)OCCC#N)[C@@H]1c1cccc([N+](=O)[O-])c1 | 50
4 | 53 | CCOC(=O)C1=C(C)NC(CCl)=C(C(=O)OCC)C1c1cccc([N+](=O)[O-])c1 (configuration not stated) | 10
5 | 1920 | CCOC(=O)C1=C(C)OC(C)=C(C(=O)OCC)C1c1cccc([N+](=O)[O-])c1 | > 4000
6 | 10 | C=C(C)C(=O)OCCOC(=O)C1=C(C)NC(C)=C(C(=O)OCC)C1c1cccc([N+](=O)[O-])c1 (configuration not stated) | 10
7 | 350 | COCC1=C(C(=O)OC)C(c2cccc([N+](=O)[O-])c2)C(C(=O)OC)=C(C)N1 (configuration not stated) | 115
8 | 105 | CCCC1=C(C(=O)OCC)C(c2cccc([N+](=O)[O-])c2)C(C(=O)OCC)=C(C)N1 (configuration not stated) | 18
9 | 15 | C=CCOC(=O)C1=C(C)NC(C)=C(C(=O)OC)C1c1cccc([N+](=O)[O-])c1 (configuration not stated) | 15
10 | 37 | COC(=O)C1=C(C)NC(C)=C(C(=O)OC/C=C/c2ccccc2)C1c1cccc([N+](=O)[O-])c1 (configuration not stated) [PRANIDIPINE] | 37
11 | 610 | CCOC(=O)C1=C(C)NC(CN2CCN(c3ccccc3)CC2)=C(C(=O)OCC)C1c1cccc([N+](=O)[O-])c1 (configuration not stated) | 630
12 | 399 | COC(=O)C1=C(C)NC(C)=C(C(=O)OCCC#N)[C@@H]1c1cccc([N+](=O)[O-])c1 | 262
13 | 45 | CCOC(=O)C1=C(C)NC(/C=C/C#N)=C(C(=O)OCC)C1c1cccc([N+](=O)[O-])c1 (configuration not stated) | 22
14 | 930 | COC(=O)C1=C(C)NC(C)=C(C(=O)O)C1c1cccc([N+](=O)[O-])c1 (configuration not stated) | 900
15 | 21 | COC(=O)C1=C(C)NC(C)=C(C(=O)OCC(F)(F)F)C1c1cccc([N+](=O)[O-])c1 (configuration not stated) | 16
16 | 15 | COC(=O)C1=C(C)NC(C)=C(C(=O)OCc2ccccc2)C1c1cccc([N+](=O)[O-])c1 (configuration not stated) | 25
17 | 22 | COC(=O)C1=C(C)NC(C)=C(C(=O)OCCCl)C1c1cccc([N+](=O)[O-])c1 (configuration not stated) | 26
18 | 78 | COC(=O)C1=C(C)NC(C)=C(C(=O)OCCC#N)C1c1cccc([N+](=O)[O-])c1 (configuration not stated) | 26
19 | 211 | CCOC(=O)C1=C(C)NC(C)=C(C(=O)OCCC#N)[C@H]1c1cccc([N+](=O)[O-])c1 | 51
20 | > 4000 | CCOC(=O)C1=C(C)NC2=C(C(=O)OC2)C1c1cccc([N+](=O)[O-])c1 (configuration not stated) | > 4000
21 | 130 | CCCCCOC(=O)C1=C(C)NC(C)=C(C(=O)OCC)C1c1cccc([N+](=O)[O-])c1 (configuration not stated) | 49
22 | 47 | C=C(C)CCOC(=O)C1=C(C)NC(C)=C(C(=O)OC)C1c1cccc([N+](=O)[O-])c1 (configuration not stated) | 23
23 | 15 | C=CCOC(=O)C1=C(C)NC(C)=C(C(=O)OCC)C1c1cccc([N+](=O)[O-])c1 (configuration not stated) | 25
24 | 15 | COC(=O)C1=C(C)NC(C)=C(C(=O)OCc2ccco2)C1c1cccc([N+](=O)[O-])c1 (configuration not stated) | 20
25 | 615 | CCOC(=O)C1=C(C)NC(C(OCC)OCC)=C(C(=O)OCC)C1c1cccc([N+](=O)[O-])c1 (configuration not stated) | 460

Further lines, the molecule ahead of its results:

Row | SMILES | IC50 [1] [nM] | IC50 [2] [nM]
26 | COC(=O)C1=C(C)NC(C)=C(C(=O)OCc2ccc(-c3ccccc3)cc2)C1c1cccc([N+](=O)[O-])c1 (configuration not stated) | 74 | 69
27 | CCOC(=O)C1=C(C)NC(C)=C(C(=O)OCC)C1c1ccccc1SC | 15 | 8
28 | COC(=O)C1=C(C)NC(C)=C(C(=O)OCCC(C)c2ccccc2)C1c1cccc([N+](=O)[O-])c1 (configuration not stated) | 11 | 6
29 | COC(=O)C1=C(C)NC(C)=C(C(=O)OCC(C)[N+](=O)[O-])C1c1cccc([N+](=O)[O-])c1 (configuration not stated) | 111 | 108
30 | CCOC(=O)C1=C(C)NC(COC)=C(C(=O)OC)C1c1ccccc1[N+](=O)[O-] (configuration not stated) | 790 | 1760
31 | C=CCOC(=O)C1=C(C)NC(C)=C(C(=O)OC)C1c1ccccc1[N+](=O)[O-] (configuration not stated) | 10 | 8
32 | CCOC(=O)C1=C(C)NC(C)=C(C(=O)OCc2ccc([N+](=O)[O-])cc2)C1c1cccc([N+](=O)[O-])c1 (configuration not stated) | 140 | 130
33 | COC(=O)C1=C(C)NC(C)=C(C(=O)OCCc2ccc(Cl)cc2)C1c1cccc([N+](=O)[O-])c1 (configuration not stated) | 39 | 8
34 | COC(=O)C1=C(C)N=C(C)/C(=C(/O)OC)C1(C)c1ccccc1 (configuration not stated) | 2310 | 1470
35 | COC(=O)C1=C(C)NC(C)=C(C(=O)OCc2c(Cl)cc(Cl)cc2Cl)C1c1cccc([N+](=O)[O-])c1 (configuration not stated) | 34 | 10
36 | COC(=O)C1=C(C)NC(C)=C(C(=O)OCc2cc([N+](=O)[O-])cc([N+](=O)[O-])c2)C1c1cccc([N+](=O)[O-])c1 (configuration not stated) | 40 | 55
37 | COC(=O)C1=C(C)NC(C)=C(C(=O)OCCCCc2ccc(OC)cc2)C1c1cccc([N+](=O)[O-])c1 (configuration not stated) | 38 | 17
38 | COC(=O)C1=C(C)NC(C)=C(C(=O)OCCOCc2ccccc2)C1c1cccc([N+](=O)[O-])c1 (configuration not stated) | 12 | 9
39 | COC(=O)C1=C(C)NC(C)=C(C(=O)OCCC(c2ccccc2)c2ccccc2)C1c1cccc([N+](=O)[O-])c1 (configuration not stated) | 270 | 100
40 | COC(=O)C1=C(C)NC(C)=C(C(=O)OC)C1c1ccccc1SC | 35 | 8
41 | C=CCOC(=O)C1=C(C)NC(C)=C(C(=O)OCC)C1c1ccc2ccccc2c1 (configuration not stated) | 2160 | 1310
42 | COC(=O)C1=C(C)NC(C)=C(C(=O)OCCCCc2ccccc2)C1c1cccc([N+](=O)[O-])c1 (configuration not stated) | 38 | 10
43 | CCOC(=O)C1=C(C)NC(/C=C/c2ccc([N+](=O)[O-])cc2)=C(C(=O)OCC)C1c1cccc([N+](=O)[O-])c1 (configuration not stated) | 2060 | 1940
44 | COC(=O)C1=C(C)NC(C)=C(C(=O)OCc2ccc(OC)cc2)C1c1cccc([N+](=O)[O-])c1 (configuration not stated) | 79 | 51
45 | COC(=O)C1=C(C)NC(C)=C(C(=O)OCCOc2ccccc2Cl)C1c1cccc([N+](=O)[O-])c1 (configuration not stated) | 46 | 19
46 | COC(=O)C1=C(C)NC(C)=C(C(=O)OCc2ccc(F)c(F)c2)C1c1cccc([N+](=O)[O-])c1 (configuration not stated) | 20 | 7
47 | COC(=O)C1=C(C)NC(C)=C(C(=O)OCc2ccc(OC)c(OC)c2)C1c1cccc([N+](=O)[O-])c1 (configuration not stated) | 117 | 112
48 | CCOC(=O)C1=C(C)NC(C)=C(C(C)=O)C1c1ccc2ccccc2c1 (configuration not stated) | 2320 | 2220
49 | COC(=O)C1=C(C)NC(C)=C(C(=O)OCc2cccc(F)c2)C1c1cccc([N+](=O)[O-])c1 (configuration not stated) | 28 | 22
50 | COC(=O)C1=C(C)NC(C)=C(C(=O)OCC23CC4CC(C)(CC(C)(C4)C2)C3)C1c1cccc([N+](=O)[O-])c1 (configuration not stated) | 5070 | 685
51 | CCOC(=O)C1=C(C)NC(C)=C(C(=O)OCC)C1c1ccc(F)cc1F | 58 | 20
